The results in this text go back to ChEMBL document CHEMBL4725418, “Design, Synthesis, and Structure-Activity Relationship Studies of Dual Inhibitors of Soluble Epoxide Hydrolase and 5-Lipoxygenase” (J Med Chem, 2020).

The source made the active and inactive calls. The calls are words filed in the database; no cut-off is given here.

In data set [1] the target is T1, Polyunsaturated fatty acid lipoxygenase ALOX15 (Homo sapiens) (UniProt P16050).
T1 sequence (whole entry): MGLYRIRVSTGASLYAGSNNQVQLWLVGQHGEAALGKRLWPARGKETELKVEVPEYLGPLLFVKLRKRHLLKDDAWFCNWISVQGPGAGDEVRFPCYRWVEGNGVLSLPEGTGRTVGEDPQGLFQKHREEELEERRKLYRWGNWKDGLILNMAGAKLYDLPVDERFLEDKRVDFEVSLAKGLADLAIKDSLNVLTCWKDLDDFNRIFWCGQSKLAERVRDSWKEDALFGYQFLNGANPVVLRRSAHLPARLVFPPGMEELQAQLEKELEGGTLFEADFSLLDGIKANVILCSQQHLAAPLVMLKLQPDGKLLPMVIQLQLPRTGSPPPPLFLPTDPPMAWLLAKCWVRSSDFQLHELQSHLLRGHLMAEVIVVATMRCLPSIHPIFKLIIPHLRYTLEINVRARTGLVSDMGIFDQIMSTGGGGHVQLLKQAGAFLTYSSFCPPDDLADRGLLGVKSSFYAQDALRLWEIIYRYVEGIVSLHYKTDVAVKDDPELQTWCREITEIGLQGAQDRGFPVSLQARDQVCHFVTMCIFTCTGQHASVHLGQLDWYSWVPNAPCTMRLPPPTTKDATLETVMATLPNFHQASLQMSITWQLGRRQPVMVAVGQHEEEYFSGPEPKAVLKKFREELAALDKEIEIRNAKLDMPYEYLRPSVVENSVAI
Kind of data set: Activation of 15-LOX in human PMNL pre-incubated for 15 mins before addition of AA and A23187 and measured after 10 mins by HPLC/UV assay. The note with it: filed as activator, time 25.0 min.

Data set [2] deals with Mus musculus. Nature of the data set: Anti-inflammatory activity in C57BL/6 mouse model of unilateral ureter obstruction-induced kidney inflammation and fibrosis assessed as reduction in TNFalpha mRNA expression at 3 mg/kg, ip dosed daily for 7 days by real-time qPCR analysis. The format is functional, organism-based. The note with it: time 7.0 day. The method in brief:
(§1)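 Mice with unilateral ureter obstruction to induce kidney inflammation and fibrosis, given compound or vehicle intraperitoneally. Ligated (UUO) and contralateral kidneys taken at day 7. Fibrosis read by AZAN and Sirius Red staining, with Sirius Red imaged under bright and polarized light. Macrophages detected by F4/80 staining, quantified as positive area. Col1a1, FN1, TNFα and Ccl2 mRNA measured in whole-kidney homogenates by real-time qRT-PCR normalized to GAPDH.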
On the technique in general: In qPCR the cycle at which signal appears reflects the starting amount.

The target in data set [3] is T2, Polyunsaturated fatty acid 5-lipoxygenase (Homo sapiens, UniProt P09917).
T2 sequence (P09917 whole entry): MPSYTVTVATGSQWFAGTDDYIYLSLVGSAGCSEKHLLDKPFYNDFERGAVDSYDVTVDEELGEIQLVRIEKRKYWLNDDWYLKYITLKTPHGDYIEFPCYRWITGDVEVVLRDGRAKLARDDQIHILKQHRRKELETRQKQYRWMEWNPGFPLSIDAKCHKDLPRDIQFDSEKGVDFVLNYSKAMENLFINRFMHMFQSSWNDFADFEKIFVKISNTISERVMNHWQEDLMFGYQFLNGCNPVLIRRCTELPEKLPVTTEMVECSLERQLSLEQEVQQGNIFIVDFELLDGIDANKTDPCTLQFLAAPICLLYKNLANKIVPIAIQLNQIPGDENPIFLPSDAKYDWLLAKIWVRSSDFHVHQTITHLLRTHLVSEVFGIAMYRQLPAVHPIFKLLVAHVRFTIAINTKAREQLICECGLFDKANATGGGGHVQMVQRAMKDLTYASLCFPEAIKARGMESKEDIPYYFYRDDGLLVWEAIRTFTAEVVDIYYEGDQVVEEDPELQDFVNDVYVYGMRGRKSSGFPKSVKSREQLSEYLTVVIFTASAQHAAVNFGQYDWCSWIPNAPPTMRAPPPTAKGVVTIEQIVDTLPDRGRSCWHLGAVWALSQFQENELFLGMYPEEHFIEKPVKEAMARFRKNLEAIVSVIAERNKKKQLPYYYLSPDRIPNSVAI
Nature of the data set: Inhibition of 5-LOX in human PMNL assessed as reduction in 5-HETE and LTB4 formation pre-incubated for 15 mins before addition of AA and A23187 and measured after 10 mins by HPLC/UV assay.

Data set [4] relates to Mus musculus. Nature of the data set: Anti-fibrotic activity in C57BL/6 mouse model of unilateral ureter obstruction-induced kidney inflammation and fibrosis assessed as inhibition of tubulo-interstitial fibrosis by measuring reduced fibrillar collagen at 3 mg/kg, ip dosed daily for 7 days by Sirius red staining method. The format is functional, organism-based. The note with it: time 7.0 day. The method in brief: as §1

The subject of data set [5] is Mus musculus. Nature of the data set: Anti-fibrotic activity in C57BL/6 mouse model of unilateral ureter obstruction-induced kidney inflammation and fibrosis assessed as reduction in FN1 mRNA expression at 3 mg/kg, ip dosed daily for 7 days by real-time qPCR analysis. The note with it: time 7.0 day. The format is functional, organism-based. The method in brief:
as §1

The subject of data set [6] is Mus musculus. Kind of data set: Anti-inflammatory activity in C57BL/6 mouse model of unilateral ureter obstruction-induced kidney inflammation and fibrosis assessed as reduction in Ccl2 mRNA expression at 3 mg/kg, ip dosed daily for 7 days by real-time qPCR analysis. It counts as functional, organism-based. The note with it: time 7.0 day. Summed up: as §1
For data set [7], the system named is HepG2. Kind of data set: Cytotoxicity in human HepG2 cells assessed as effect on cell viability up to 25 uM incubated for 48 hrs by CellTiter-Glo luminescent cell viability assay. The note with it: hepg2, 48 h. The format is cell-based. Summed up:
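Cell viability measured by CellTiter-Glo luminescence, quantifying ATP as an indicator of viable cells.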

Data set [8] relates to Mus musculus. Nature of the data set: Anti-fibrotic activity in C57BL/6 mouse model of unilateral ureter obstruction-induced kidney inflammation and fibrosis assessed as reduction in macrophage infiltration into the obstructed kidney at 3 mg/kg, ip dosed daily for 7 days by F4/80 antibody staining based assay. The format is functional, organism-based. The note with it: time 7.0 day. The method in brief: as §1

Data set [9] in a line: Cmax in Swiss CD-1 mouse at 3 mg/kg, po administered as single dose by LC-MS analysis. The format is ADME, organism-based. Details: route oral, dose 3 mg/kg. The note with it: in vivo. The method in brief: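 Male Swiss CD-1 mice received a single oral dose of 3 mg/kg in 1% methylcellulose/Tween80 (99:1); nine mice treated, three vehicle controls, three mice per time point. Serum analyzed by LC-MS for concentration–time profile.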

A short description of data set [10]: Metabolic stability in rat liver microsomes assessed as compound remaining after 60 mins. It counts as ADME, Microsome. The note with it: read-out: Stabilty. The method in brief:
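Compound incubated with rat liver microsomes for 60 min; percent parent compound remaining determined; n ≥ 3.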
Background: Microsomes from liver hold many membrane-bound enzymes, among them those of drug oxidation.

Data set [11] is filed under the species Mus musculus. Nature of the data set: Inhibition of sEH in naive mouse assessed as increase in plasma EET/DHET ratio level. It counts as functional. The method in brief:
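Plasma from naive mice given a single oral 3 mg/kg dose analyzed for EET/DHET ratio as a read-out of sEH inhibition.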

Data set [12] concerns Mus musculus. Nature of the data set: Anti-fibrotic activity in C57BL/6 mouse model of unilateral ureter obstruction-induced kidney inflammation and fibrosis assessed as reduction in Col1a1 mRNA expression at 3 mg/kg, ip dosed daily for 7 days by real-time qPCR analysis. The format is functional, organism-based. The note with it: time 7.0 day. The method in brief:
as §1

As usually defined, the IC50 is the concentration that gives 50% inhibition. A word on the Cmax: it is the maximum level reached in the sampled fluid or tissue.

Regarding `C[C@H](C#Cc1cccc(C(=O)NCCC(c2ccc(F)cc2)c2ccc(F)cc2)c1)N(O)C(N)=O`, the outcome in data set [1], in [2], in data set [4], in data set [5], in data set [6] and in [8] was Active. Further, the outcome in [11] and in [12] was Active. For the same compound, in [3], the IC50 was 0.21 µM. In addition, the Activity entry in [7] was “Non-Toxic”. The Cmax in data set [9] came to 700 nM. Besides, the remaining at 1 h in data set [10] is 50%.
